Drawing on ChEMBL document CHEMBL4364279, “Design, synthesis, in-silico and biological evaluation of novel chalcone-O-carbamate derivatives as multifunctional agents for the treatment of Alzheimer's disease” (Eur J Med Chem, 2019), this text covers Activity, inhibition and IC50 for one compound.

Assay [1] can be described thus: Metal chelating activity of the compound assessed as formation of Fe2+-compound complex at 37.5 uM after 30 mins by UV-vis absorption spectra analysis. The method in brief: (§1)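 Metal binding examined by plate-reader absorbance scan using CuCl2, ZnCl2, AlCl3, FeSO4, CuCl and Fe(NO3)3 as metal sources.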
The nature of assay [2]: Inhibition of Cu2+-induced amyloid beta (1 to 42 residues) (unknown origin) aggregation at 25 uM after 24 hrs by thioflavin-T based fluorescence assay relative to control. The method, boiled down:
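Aβ1-42 (25 µM) and Cu2+ (25 µM) incubated at 37 °C for 24 h with or without compound (25 µM). ThT (5 µM in 50 mM glycine-NaOH, pH 8.5) then added; fluorescence read at ex 446/em 490 nm. Inhibition = (1−IFi/IFc)×100 after background subtraction. Three independent experiments.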

Assay [3] can be described thus: Inhibition of Cu2+-induced amyloid beta (1 to 42 residues) (unknown origin) aggregation assessed as appearance of small bulk aggregates at 25 uM after 24 hrs uranyl acetate staining-based by TEM analysis. The method in brief: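 Aβ1-42 (25 µM) and Cu2+ (25 µM) incubated with compound at 37 °C for 24 h. Aliquots applied to carbon-coated copper/rhodium grids for 2 min at room temperature, washed with water, stained with 1% w/v uranyl acetate, air-dried 15 min, then examined by field-emission TEM.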

Assay [4] is described as follows: Metal chelating activity assessed as mole fraction of compound required to show 1:1 stoichiometry for compound-Cu2+ complex at 37.5 uM after 30 mins by UV spectrometry method. The method in brief: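 Molar-ratio method: a methanol solution of compound (final 37.5 µM) titrated with ascending amounts of CuCl2, with absorbance followed at 426 nm by plate reader.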

The next assay concerns the target Cholinesterase (Equus caballus, UniProt P81908). The experiment in a line: Inhibition of equine serum BuChE using S-butyrylthiocholine iodide as susbtrate preincubated for 6 mins followed by substrate addition measured up to 3 mins by Ellman's method. (In general: Ellman's reagent forms a yellow product with free thiols.)
Assay [5] can be described thus: Metal chelating activity of the compound assessed as formation of Cu2+-compound complex by measuring red shift in maximum absorption at 37.5 uM after 30 mins by UV-vis absorption spectra analysis (reference value: 359 nanometer). The method in brief:
as §1

The target of assay [6] is Cholinesterase (Homo sapiens) (UniProt P06276). Nature of the assay: Reversible competitive inhibition of BuChE (unknown origin) assessed as […] at 1 to 6 uM using butyrylthiocholine iodide as susbtrate.
Cholinesterase (Homo sapiens), sequence (P06276 whole entry): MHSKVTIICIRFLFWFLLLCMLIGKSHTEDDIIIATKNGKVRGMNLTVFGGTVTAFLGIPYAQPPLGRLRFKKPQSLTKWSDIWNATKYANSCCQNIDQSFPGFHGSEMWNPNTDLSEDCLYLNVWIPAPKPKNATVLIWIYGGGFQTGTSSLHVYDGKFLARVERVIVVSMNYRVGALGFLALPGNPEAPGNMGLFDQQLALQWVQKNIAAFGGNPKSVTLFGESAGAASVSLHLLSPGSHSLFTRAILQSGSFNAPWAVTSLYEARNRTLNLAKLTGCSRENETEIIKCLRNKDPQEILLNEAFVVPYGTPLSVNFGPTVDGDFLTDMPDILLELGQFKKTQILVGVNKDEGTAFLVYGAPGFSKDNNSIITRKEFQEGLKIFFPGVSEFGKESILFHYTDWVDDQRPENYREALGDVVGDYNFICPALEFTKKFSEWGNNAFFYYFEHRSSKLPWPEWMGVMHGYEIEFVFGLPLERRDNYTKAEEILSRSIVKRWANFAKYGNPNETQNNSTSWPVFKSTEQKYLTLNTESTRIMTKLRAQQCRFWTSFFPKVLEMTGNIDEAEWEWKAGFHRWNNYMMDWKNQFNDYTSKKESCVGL
The next assay deals with Mus musculus. Nature of the assay: Reversal of scopolamine-induced memory cognitive memory impairment in Kunming mouse assessed as change in spontaneous alteration behavior at 23.4 mg/kg, ig pretreated for 30 mins followed by scopolamine challenge and after 30 mins by Y-maze test (reference value: 45.6%). It is filed as functional.
Assay [7] can be described thus: Disaggregation of Cu2+-induced preformed fibrils of amyloid beta (1 to 42 residues) (unknown origin) at 25 uM measured after 24 hrs by TEM analysis. The method, boiled down:
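Aβ1-42 (25 µM) with Cu2+ (25 µM) at 37 °C for 24 h, then compound (25 µM) added for another 24 h. 10 µL aliquots put on carbon-coated copper/rhodium grids for 2 min at room temperature, washed twice with water, stained with 1% w/v uranyl acetate, dried 15 min, then imaged by field-emission TEM.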

Activity calls are given as the source filed them. No cut-off for these calls is given here.

Cholinesterase, sequence (P81908 whole entry): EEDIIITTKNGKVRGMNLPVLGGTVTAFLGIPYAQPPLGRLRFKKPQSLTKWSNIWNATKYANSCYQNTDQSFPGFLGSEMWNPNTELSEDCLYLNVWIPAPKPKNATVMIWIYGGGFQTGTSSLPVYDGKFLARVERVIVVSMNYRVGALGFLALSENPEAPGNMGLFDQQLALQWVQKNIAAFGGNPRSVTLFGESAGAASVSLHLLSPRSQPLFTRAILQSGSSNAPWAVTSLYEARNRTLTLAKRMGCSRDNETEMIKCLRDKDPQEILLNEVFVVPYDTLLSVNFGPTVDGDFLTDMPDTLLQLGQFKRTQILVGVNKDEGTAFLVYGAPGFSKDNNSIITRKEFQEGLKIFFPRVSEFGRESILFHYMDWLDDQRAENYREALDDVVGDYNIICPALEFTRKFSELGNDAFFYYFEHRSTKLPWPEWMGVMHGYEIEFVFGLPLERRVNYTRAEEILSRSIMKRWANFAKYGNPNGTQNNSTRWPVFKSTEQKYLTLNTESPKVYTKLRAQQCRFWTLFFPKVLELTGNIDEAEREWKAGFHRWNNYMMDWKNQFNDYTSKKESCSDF

Consider `CCN(C)C(=O)Oc1cccc(/C=C/C(=O)c2ccccc2O)c1`, for which the result in assay [1] was inactive. The inhibition in assay [2] came out at 78.3%. Further, the inhibition result in assay [3] and in assay [6] was “Active” each time. Also, the Activity is 0.97 molar ratio in assay [4], 435 nm in assay [5] and 59.5% in the assay with Mus musculus. On Cholinesterase, this compound yielded an IC50 of 3.1 µM. Further, the outcome in [7] was Active.

Usually inhibition stands for the share of the control response that was lost under treatment. For orientation: IC50 means the midpoint of a concentration-inhibition curve.
